Measurements as given in ChEMBL document CHEMBL4689842, “EUbOPEN Chemogenomics Library wave 1” (2021).
Several values for one entry are separate records, joined by “and”; a condition that tells them apart may be missing. Equal entries are not always repeated.

Tests used:
Format in all cases: toxicity, cell-based
Fibroblast [1] = test: Multiplex assay against human fibroblast
Procedure, shortened: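 Four dyes were applied at seeding to live cells: Hoechst33342, BioTracker Green Microtubule Cytoskeleton Dye, MitoTracker Red and Annexin V Alexa Fluor 680. Imaging after compound addition used a CQ1 microscope at 37°C and 5% CO2. CellPathfinder machine-learning gating then sorted cells into Hoechst high-intensity objects or normal cells, normal cells into healthy, pyknosed or fragmented nuclei, and pyknosed cells into mitotic or apoptotic, with tubulin, mitochondrial-mass and membrane-permeability phenotypes given as per cents of healthy-nucleus cells.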

HEK-293T = test: Incucyte cell viability with HEK293T; conditions: human, 10 µM, compound concentration 10 uM; further: filed as whole numbers so only -1 and 0 and 1 occur
U2OS = test: Incucyte cell viability with U2OS; conditions: human, 10 µM, compound concentration 10 uM; further: filed as whole numbers so only -1 and 0 and 1 occur
Fibroblast [2] = test: Incucyte cell viability with human fibroblast; conditions: 10 µM, compound concentration 10 uM; further: filed as whole numbers so only -1 and 0 and 1 occur
[3] = 12 h, 1 µM, compound concentration 1 uM, replicate 1
[4] = 12 h, 1 µM, compound concentration 1 uM, replicate 2
[5] = 12 h, 10 µM, compound concentration 10 uM, replicate 1
[6] = 12 h, 10 µM, compound concentration 10 uM, replicate 2
[7] = 24 h, 1 µM, compound concentration 1 uM, replicate 1
[8] = 24 h, 1 µM, compound concentration 1 uM, replicate 2
[9] = 24 h, 10 µM, compound concentration 10 uM, replicate 1
[10] = 24 h, 10 µM, compound concentration 10 uM, replicate 2
[11] = 48 h, 10 µM, compound concentration 10 uM, replicate 1
[12] = 48 h, 10 µM, compound concentration 10 uM, replicate 2
[13] = 6 h, replicate number 1, timepoint 6 hours
[14] = 12 h, replicate number 1, timepoint 12 hours
[15] = 18 h, replicate number 1, timepoint 18 hours
[16] = 24 h, replicate number 1, timepoint 24 hours
[17] = 0 h, replicate number 2, timepoint 0 hours

c1ccc(-c2oc3ncnc(NC[C@@H]4CCCO4)c3c2-c2ccccc2)cc1
Population Apoptotic (%) (Fibroblast [1]; [3]): 77% and 68%
Population Fragmented Nuclei (%) (Fibroblast [1]; [3]): 30% and 24%
Population Healthy Nuclei (%) (Fibroblast [1]; [3]): 49% and 53%
Population Hoechst High Intensity Objects (%) (Fibroblast [1]; [3]): 11% and 13%
Population Membrane Permeable-Phenotype (%) (Fibroblast [1]; [3]): 22% and 42%
Population Mitochondria Different-Phenotype (%) (Fibroblast [1]; [3]): 7% and 16%
Population Mitotic Cells (%) (Fibroblast [1]; [3]): 22% and 31%
Population Normal (%) (Fibroblast [1]; [3]): 88% and 86%
Population Pyknosed Nuclei (%) (Fibroblast [1]; [3]): 20% and 21%
Total Cell Count (Fibroblast [1]; [3]): 123 and 267
Population Apoptotic (%) (Fibroblast [1]; [4]): 50% and 25%
Population Fragmented Nuclei (%) (Fibroblast [1]; [4]): 35% and 48%
Population Healthy Nuclei (%) (Fibroblast [1]; [4]): 40% and 37%
Population Hoechst High Intensity Objects (%) (Fibroblast [1]; [4]): 35% and 44%
Population Membrane Permeable-Phenotype (%) (Fibroblast [1]; [4]): 29% and 27%
Population Mitochondria Different-Phenotype (%) (Fibroblast [1]; [4]): 11% and 18%
Population Mitotic Cells (%) (Fibroblast [1]; [4]): 50% and 75%
Population Normal (%) (Fibroblast [1]; [4]): 64% and 55%
Population Pyknosed Nuclei (%) (Fibroblast [1]; [4]): 23% and 13%
Population Tubulin-Different-Phenotype (%) (Fibroblast [1]; [4]): 47% and 100%
Total Cell Count (Fibroblast [1]; [4]): 65 and 52
Population Apoptotic (%) (Fibroblast [1]; [5]): 53%
Population Fragmented Nuclei (%) (Fibroblast [1]; [5]): 20%
Population Healthy Nuclei (%) (Fibroblast [1]; [5]): 41%
Population Hoechst High Intensity Objects (%) (Fibroblast [1]; [5]): 20%
Population Membrane Permeable-Phenotype (%) (Fibroblast [1]; [5]): 21%
Population Mitochondria Different-Phenotype (%) (Fibroblast [1]; [5]): 42%
Population Mitotic Cells (%) (Fibroblast [1]; [5]): 46%
Population Normal (%) (Fibroblast [1]; [5]): 79%
Population Pyknosed Nuclei (%) (Fibroblast [1]; [5]): 37%
Population Tubulin-Different-Phenotype (%) (Fibroblast [1]; [5]): 84%
Total Cell Count (Fibroblast [1]; [5]): 99
Population Apoptotic (%) (Fibroblast [1]; [6]): 87%
Population Fragmented Nuclei (%) (Fibroblast [1]; [6]): 14%
Population Healthy Nuclei (%) (Fibroblast [1]; [6]): 71%
Population Hoechst High Intensity Objects (%) (Fibroblast [1]; [6]): 6%
Population Membrane Permeable-Phenotype (%) (Fibroblast [1]; [6]): 34%
Population Mitochondria Different-Phenotype (%) (Fibroblast [1]; [6]): 56%
Population Mitotic Cells (%) (Fibroblast [1]; [6]): 12%
Population Normal (%) (Fibroblast [1]; [6]): 93%
Population Pyknosed Nuclei (%) (Fibroblast [1]; [6]): 14%
Population Tubulin-Different-Phenotype (%) (Fibroblast [1]; [6]): 95%
Total Cell Count (Fibroblast [1]; [6]): 61
Population Apoptotic (%) (Fibroblast [1]; [7]): 65% and 78%
Population Fragmented Nuclei (%) (Fibroblast [1]; [7]): 19% and 29%
Population Healthy Nuclei (%) (Fibroblast [1]; [7]): 59% and 57%
Population Hoechst High Intensity Objects (%) (Fibroblast [1]; [7]): 18% and 12%
Population Membrane Permeable-Phenotype (%) (Fibroblast [1]; [7]): 17% and 16%
Population Mitotic Cells (%) (Fibroblast [1]; [7]): 34% and 21%
Population Normal (%) (Fibroblast [1]; [7]): 81% and 87%
Population Pyknosed Nuclei (%) (Fibroblast [1]; [7]): 21% and 13%
Total Cell Count (Fibroblast [1]; [7]): 254 and 121
Population Apoptotic (%) (Fibroblast [1]; [8]): 70% and 83%
Population Fragmented Nuclei (%) (Fibroblast [1]; [8]): 43% and 66%
Population Healthy Nuclei (%) (Fibroblast [1]; [8]): 34% and 17%
Population Hoechst High Intensity Objects (%) (Fibroblast [1]; [8]): 33% and 36%
Population Membrane Permeable-Phenotype (%) (Fibroblast [1]; [8]): 13% and 28%
Population Mitotic Cells (%) (Fibroblast [1]; [8]): 30% and 16%
Population Normal (%) (Fibroblast [1]; [8]): 66% and 63%
Population Pyknosed Nuclei (%) (Fibroblast [1]; [8]): 22% and 15%
Population Tubulin-Different-Phenotype (%) (Fibroblast [1]; [8]): 66% and 100%
Total Cell Count (Fibroblast [1]; [8]): 66 and 61
Population Apoptotic (%) (Fibroblast [1]; [9]): 76%
Population Fragmented Nuclei (%) (Fibroblast [1]; [9]): 43%
Population Healthy Nuclei (%) (Fibroblast [1]; [9]): 39%
Population Hoechst High Intensity Objects (%) (Fibroblast [1]; [9]): 25%
Population Membrane Permeable-Phenotype (%) (Fibroblast [1]; [9]): 13%
Population Mitochondria Different-Phenotype (%) (Fibroblast [1]; [9]): 51%
Population Mitotic Cells (%) (Fibroblast [1]; [9]): 23%
Population Normal (%) (Fibroblast [1]; [9]): 74%
Population Pyknosed Nuclei (%) (Fibroblast [1]; [9]): 17%
Population Tubulin-Different-Phenotype (%) (Fibroblast [1]; [9]): 82%
Total Cell Count (Fibroblast [1]; [9]): 99
Population Apoptotic (%) (Fibroblast [1]; [10]): 100%
Population Fragmented Nuclei (%) (Fibroblast [1]; [10]): 14%
Population Healthy Nuclei (%) (Fibroblast [1]; [10]): 68%
Population Hoechst High Intensity Objects (%) (Fibroblast [1]; [10]): 10%
Population Membrane Permeable-Phenotype (%) (Fibroblast [1]; [10]): 21%
Population Mitochondria Different-Phenotype (%) (Fibroblast [1]; [10]): 56%
Population Mitotic Cells (%) (Fibroblast [1]; [10]): 0%
Population Normal (%) (Fibroblast [1]; [10]): 90%
Population Pyknosed Nuclei (%) (Fibroblast [1]; [10]): 16%
Population Tubulin-Different-Phenotype (%) (Fibroblast [1]; [10]): 81%
Total Cell Count (Fibroblast [1]; [10]): 60
Population Apoptotic (%) (Fibroblast [1]; [11]): 60%
Population Fragmented Nuclei (%) (Fibroblast [1]; [11]): 36%
Population Healthy Nuclei (%) (Fibroblast [1]; [11]): 51%
Population Hoechst High Intensity Objects (%) (Fibroblast [1]; [11]): 14%
Population Membrane Permeable-Phenotype (%) (Fibroblast [1]; [11]): 13%
Population Mitochondria Different-Phenotype (%) (Fibroblast [1]; [11]): 55%
Population Mitotic Cells (%) (Fibroblast [1]; [11]): 40%
Population Normal (%) (Fibroblast [1]; [11]): 85%
Population Pyknosed Nuclei (%) (Fibroblast [1]; [11]): 11%
Population Tubulin-Different-Phenotype (%) (Fibroblast [1]; [11]): 95%
Total Cell Count (Fibroblast [1]; [11]): 98
Population Apoptotic (%) (Fibroblast [1]; [12]): 0%
Population Fragmented Nuclei (%) (Fibroblast [1]; [12]): 40%
Population Healthy Nuclei (%) (Fibroblast [1]; [12]): 59%
Population Hoechst High Intensity Objects (%) (Fibroblast [1]; [12]): 10%
Population Membrane Permeable-Phenotype (%) (Fibroblast [1]; [12]): 16%
Population Mitochondria Different-Phenotype (%) (Fibroblast [1]; [12]): 42%
Population Mitotic Cells (%) (Fibroblast [1]; [12]): 0%
Population Normal (%) (Fibroblast [1]; [12]): 89%
Population Pyknosed Nuclei (%) (Fibroblast [1]; [12]): 0%
Population Tubulin-Different-Phenotype (%) (Fibroblast [1]; [12]): 96%
Total Cell Count (Fibroblast [1]; [12]): 105
Growth Rate (HEK-293T; [13]): 0
Growth Rate (HEK-293T; [14]): 0
Growth Rate (HEK-293T; [15]): 0
Growth Rate (HEK-293T; [16]): 0
Growth Rate (U2OS; 0 h, replicate number 1, timepoint 0 hours): 1
Growth Rate (U2OS; [17]): 0
Growth Rate (U2OS; [13]): 1
Growth Rate (U2OS; [14]): 0
Growth Rate (U2OS; 12 h, replicate number 2, timepoint 12 hours): 1
Growth Rate (U2OS; [15]): 0
Growth Rate (U2OS; [16]): 0
Growth Rate (U2OS; 24 h, replicate number 2, timepoint 24 hours): 1
Growth Rate (Fibroblast [2]; [17]): 1
Growth Rate (Fibroblast [2]; [13]): 0
Growth Rate (Fibroblast [2]; [14]): 0
Growth Rate (Fibroblast [2]; [15]): 0
Growth Rate (Fibroblast [2]; [16]): 0
